Measurements from ChEMBL document CHEMBL2424622, “Development of amino-pyrimidine inhibitors of c-Jun N-terminal kinase (JNK): kinase profiling guided optimization of a 1,2,3-benzotriazole lead” (Bioorg Med Chem Lett, 2013).

How the values were obtained:
[1] = target: T1, Mitogen-activated protein kinase 15 (Homo sapiens) (UniProt Q8TD08); test: Competitive binding affinity to ERK8 (unknown origin) at 10 uM in presence of ATP relative to control
T1 sequence (whole entry): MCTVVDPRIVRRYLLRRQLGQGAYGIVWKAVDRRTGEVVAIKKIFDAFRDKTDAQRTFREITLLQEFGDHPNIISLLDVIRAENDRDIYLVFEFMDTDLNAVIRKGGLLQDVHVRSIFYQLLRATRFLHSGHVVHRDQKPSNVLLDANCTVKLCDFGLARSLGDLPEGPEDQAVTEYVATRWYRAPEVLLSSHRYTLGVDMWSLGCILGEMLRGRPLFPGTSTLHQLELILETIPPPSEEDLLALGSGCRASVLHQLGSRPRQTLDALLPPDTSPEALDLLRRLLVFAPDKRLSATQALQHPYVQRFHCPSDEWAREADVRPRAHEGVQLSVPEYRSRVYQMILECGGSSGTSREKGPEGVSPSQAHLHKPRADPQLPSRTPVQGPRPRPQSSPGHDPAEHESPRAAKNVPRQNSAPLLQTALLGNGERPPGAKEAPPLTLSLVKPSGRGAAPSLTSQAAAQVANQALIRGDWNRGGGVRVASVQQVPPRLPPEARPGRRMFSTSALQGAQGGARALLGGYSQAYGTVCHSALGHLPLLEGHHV

[2] = target: T2, Serine/threonine-protein kinase STK11 (Homo sapiens) (UniProt Q15831); test: Competitive binding affinity to LKB1 (unknown origin) at 10 uM in presence of ATP relative to control
T2 sequence (whole entry): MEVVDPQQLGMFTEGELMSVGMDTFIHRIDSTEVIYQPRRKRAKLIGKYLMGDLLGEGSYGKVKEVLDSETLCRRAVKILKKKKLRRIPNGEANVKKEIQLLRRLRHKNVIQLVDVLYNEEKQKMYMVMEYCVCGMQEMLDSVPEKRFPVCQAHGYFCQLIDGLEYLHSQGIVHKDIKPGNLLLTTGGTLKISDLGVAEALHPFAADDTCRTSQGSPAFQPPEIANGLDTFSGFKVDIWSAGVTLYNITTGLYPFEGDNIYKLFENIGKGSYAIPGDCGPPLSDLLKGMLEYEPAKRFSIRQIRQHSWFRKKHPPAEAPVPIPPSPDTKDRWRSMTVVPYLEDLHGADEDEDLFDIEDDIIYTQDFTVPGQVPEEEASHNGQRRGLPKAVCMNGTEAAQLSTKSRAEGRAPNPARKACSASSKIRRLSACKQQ
Procedure, shortened: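 In vitro ATP-site competition binding assay, part of profiling against a diverse panel of 128 kinases. Each compound was tested at a single concentration of 10 µM. Kinome selectivity was summarized as S15 selectivity scores.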

[3] = target: T3, Protein kinase C epsilon type (Homo sapiens) (UniProt Q02156); test: Competitive binding affinity to PRKCE (unknown origin) at 10 uM in presence of ATP relative to control
T3 sequence (whole entry): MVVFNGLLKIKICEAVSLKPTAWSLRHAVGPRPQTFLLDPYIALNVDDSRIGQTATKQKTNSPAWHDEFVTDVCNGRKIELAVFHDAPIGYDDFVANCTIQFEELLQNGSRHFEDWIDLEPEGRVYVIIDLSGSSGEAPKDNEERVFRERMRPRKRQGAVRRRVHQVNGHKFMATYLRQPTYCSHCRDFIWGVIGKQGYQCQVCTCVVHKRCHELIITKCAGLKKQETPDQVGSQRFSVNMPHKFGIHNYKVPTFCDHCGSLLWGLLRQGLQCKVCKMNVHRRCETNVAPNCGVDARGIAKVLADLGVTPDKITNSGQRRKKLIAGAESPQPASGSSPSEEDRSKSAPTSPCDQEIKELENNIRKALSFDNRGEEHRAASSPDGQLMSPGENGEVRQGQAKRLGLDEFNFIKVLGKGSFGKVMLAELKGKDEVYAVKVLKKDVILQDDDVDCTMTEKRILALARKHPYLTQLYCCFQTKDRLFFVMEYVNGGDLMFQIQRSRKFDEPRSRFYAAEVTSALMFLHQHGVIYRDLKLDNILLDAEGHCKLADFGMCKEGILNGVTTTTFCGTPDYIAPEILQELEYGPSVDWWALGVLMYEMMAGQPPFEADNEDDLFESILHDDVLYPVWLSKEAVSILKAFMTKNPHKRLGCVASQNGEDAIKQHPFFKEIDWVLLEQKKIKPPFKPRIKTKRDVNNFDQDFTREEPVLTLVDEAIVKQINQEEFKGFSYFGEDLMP

Homo sapiens [4] = species: Homo sapiens; test: Competitive binding affinity to EGFR S752 to I759 deletion mutant (unknown origin) at 10 uM in presence of ATP relative to control
Homo sapiens [5] = species: Homo sapiens; test: Competitive binding affinity to EGFR L747 to S752 deletion mutant, P753S mutant (unknown origin) at 10 uM in presence of ATP relative to control
[6] = target: T4, cAMP-dependent protein kinase catalytic subunit PRKX (Homo sapiens) (UniProt P51817); test: Competitive binding affinity to PRKX (unknown origin) at 10 uM in presence of ATP relative to control
T4 sequence (whole entry): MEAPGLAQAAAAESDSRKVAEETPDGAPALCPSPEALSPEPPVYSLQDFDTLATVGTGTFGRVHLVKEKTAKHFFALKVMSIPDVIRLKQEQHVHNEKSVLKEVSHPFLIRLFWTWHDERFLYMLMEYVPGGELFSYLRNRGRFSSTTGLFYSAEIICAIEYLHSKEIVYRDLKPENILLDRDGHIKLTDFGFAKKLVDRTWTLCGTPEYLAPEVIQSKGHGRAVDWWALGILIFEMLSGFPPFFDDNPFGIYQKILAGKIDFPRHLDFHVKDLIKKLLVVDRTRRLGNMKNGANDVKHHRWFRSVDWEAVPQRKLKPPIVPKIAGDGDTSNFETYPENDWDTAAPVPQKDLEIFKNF

[7] = target: Bone morphogenetic protein receptor type-1A (Homo sapiens) (UniProt P36894); test: Competitive binding affinity to BMPR1A (unknown origin) at 10 uM in presence of ATP relative to control
Bone morphogenetic protein receptor type-1A (Homo sapiens), sequence (P36894 whole entry): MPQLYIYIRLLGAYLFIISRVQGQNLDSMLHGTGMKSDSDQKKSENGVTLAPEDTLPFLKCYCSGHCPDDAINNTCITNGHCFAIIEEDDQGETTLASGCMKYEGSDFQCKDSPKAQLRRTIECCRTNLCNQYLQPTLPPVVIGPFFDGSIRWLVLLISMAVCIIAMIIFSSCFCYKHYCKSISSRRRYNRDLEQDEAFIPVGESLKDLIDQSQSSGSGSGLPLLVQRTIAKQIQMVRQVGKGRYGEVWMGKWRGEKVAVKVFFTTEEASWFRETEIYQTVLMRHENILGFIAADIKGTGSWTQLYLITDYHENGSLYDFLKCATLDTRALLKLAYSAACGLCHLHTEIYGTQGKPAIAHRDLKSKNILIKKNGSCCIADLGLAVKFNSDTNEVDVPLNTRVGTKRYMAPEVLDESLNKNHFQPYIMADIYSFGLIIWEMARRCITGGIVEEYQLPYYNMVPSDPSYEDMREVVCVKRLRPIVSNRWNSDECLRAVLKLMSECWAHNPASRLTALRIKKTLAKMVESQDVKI

[8] = target: Serine/threonine-protein kinase PLK3 (Homo sapiens) (UniProt Q9H4B4); test: Competitive binding affinity to PLK3 (unknown origin) at 10 uM in presence of ATP relative to control
Serine/threonine-protein kinase PLK3 (Homo sapiens), sequence (Q9H4B4 whole entry, looked up): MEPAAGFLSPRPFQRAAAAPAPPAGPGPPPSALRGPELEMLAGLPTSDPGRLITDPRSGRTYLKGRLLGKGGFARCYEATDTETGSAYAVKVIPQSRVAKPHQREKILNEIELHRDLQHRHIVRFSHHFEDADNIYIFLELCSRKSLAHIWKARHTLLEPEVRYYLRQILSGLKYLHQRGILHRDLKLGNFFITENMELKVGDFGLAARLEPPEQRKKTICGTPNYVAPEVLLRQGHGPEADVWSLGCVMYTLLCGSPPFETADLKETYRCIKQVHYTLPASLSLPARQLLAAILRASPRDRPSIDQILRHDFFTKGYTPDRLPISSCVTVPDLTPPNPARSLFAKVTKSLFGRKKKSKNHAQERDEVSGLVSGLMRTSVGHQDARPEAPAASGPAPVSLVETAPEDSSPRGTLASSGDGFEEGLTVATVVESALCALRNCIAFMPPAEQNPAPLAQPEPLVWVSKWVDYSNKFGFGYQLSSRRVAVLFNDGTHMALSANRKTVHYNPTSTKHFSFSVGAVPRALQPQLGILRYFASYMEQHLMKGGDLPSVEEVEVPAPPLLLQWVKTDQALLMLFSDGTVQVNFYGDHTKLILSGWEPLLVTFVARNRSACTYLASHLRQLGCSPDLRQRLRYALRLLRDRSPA

[9] = target: Serine/threonine-protein kinase MRCK alpha (Homo sapiens) (UniProt Q5VT25); test: Competitive binding affinity to MRCKA (unknown origin) at 10 uM in presence of ATP relative to control
Serine/threonine-protein kinase MRCK alpha (Homo sapiens), sequence (Q5VT25 whole entry): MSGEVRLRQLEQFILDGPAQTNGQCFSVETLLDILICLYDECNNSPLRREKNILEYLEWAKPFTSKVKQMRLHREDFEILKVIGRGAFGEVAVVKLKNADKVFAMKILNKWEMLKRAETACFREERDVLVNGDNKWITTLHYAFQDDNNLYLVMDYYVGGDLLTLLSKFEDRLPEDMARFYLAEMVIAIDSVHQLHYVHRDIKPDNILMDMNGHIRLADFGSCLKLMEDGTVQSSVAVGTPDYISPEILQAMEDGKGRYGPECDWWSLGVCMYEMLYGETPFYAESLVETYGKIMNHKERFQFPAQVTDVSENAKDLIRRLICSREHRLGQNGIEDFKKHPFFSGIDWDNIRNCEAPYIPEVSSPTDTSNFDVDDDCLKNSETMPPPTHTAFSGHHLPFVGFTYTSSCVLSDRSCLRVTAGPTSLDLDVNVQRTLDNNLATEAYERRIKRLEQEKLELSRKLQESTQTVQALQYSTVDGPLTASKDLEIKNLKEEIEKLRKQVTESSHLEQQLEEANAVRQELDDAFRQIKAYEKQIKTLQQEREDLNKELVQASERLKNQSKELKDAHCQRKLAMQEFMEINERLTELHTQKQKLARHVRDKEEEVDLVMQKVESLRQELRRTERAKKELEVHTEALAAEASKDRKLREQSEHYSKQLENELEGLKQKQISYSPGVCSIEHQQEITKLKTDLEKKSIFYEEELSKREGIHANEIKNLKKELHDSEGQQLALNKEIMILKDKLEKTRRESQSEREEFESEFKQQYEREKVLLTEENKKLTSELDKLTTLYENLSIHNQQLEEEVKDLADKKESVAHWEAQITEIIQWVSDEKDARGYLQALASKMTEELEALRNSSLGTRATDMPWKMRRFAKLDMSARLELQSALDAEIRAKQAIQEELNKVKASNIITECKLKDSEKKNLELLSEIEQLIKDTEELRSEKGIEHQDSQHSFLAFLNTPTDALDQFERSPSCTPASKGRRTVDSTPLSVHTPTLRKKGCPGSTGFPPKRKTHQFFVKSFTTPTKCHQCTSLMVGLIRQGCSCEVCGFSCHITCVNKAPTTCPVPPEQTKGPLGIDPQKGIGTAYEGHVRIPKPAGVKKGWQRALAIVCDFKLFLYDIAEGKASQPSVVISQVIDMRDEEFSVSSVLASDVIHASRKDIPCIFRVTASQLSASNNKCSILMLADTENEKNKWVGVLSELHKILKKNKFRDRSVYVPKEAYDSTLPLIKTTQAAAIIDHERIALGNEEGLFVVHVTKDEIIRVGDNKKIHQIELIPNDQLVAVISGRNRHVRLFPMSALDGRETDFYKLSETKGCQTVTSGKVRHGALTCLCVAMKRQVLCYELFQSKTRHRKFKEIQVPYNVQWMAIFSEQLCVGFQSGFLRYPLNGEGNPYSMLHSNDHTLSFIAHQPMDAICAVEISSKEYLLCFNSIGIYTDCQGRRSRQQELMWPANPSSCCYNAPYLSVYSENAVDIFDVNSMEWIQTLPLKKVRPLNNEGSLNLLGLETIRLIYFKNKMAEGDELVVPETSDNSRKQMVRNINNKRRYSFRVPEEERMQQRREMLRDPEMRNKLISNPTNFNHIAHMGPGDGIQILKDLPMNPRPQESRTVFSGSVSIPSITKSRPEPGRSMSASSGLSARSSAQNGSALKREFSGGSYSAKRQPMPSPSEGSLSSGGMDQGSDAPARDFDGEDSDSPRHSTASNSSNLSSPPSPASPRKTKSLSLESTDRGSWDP
Procedure, shortened: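 In vitro ATP-site competition binding assay across a diverse panel of 128 kinases, with compound tested at a single concentration. Kinase selectivity scores (S15) were calculated from the panel profiles.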

[10] = target: Protein kinase C eta type (Homo sapiens) (UniProt P24723); test: Competitive binding affinity to PRKCH (unknown origin) at 10 uM in presence of ATP relative to control
Protein kinase C eta type (Homo sapiens), sequence (P24723 whole entry): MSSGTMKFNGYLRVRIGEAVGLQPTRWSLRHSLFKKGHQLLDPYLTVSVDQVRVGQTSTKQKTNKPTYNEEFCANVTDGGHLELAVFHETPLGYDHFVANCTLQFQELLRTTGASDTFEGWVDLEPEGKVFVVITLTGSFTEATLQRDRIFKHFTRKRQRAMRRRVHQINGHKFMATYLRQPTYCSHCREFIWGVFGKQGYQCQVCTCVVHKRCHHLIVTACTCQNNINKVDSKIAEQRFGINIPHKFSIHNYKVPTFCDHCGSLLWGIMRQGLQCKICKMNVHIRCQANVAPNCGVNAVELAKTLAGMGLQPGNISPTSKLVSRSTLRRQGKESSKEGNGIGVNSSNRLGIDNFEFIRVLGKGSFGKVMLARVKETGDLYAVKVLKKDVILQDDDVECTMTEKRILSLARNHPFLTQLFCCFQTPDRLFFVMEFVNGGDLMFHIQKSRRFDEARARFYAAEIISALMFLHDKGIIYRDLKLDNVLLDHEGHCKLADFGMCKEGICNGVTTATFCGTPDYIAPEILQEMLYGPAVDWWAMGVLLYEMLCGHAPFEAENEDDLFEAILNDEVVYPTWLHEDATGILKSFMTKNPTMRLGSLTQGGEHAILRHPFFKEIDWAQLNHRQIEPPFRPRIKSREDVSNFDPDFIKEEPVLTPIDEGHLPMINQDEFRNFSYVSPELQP

## O[C@H]1CC[C@H](Nc2nccc(-n3nnc4ccccc43)n2)CC1
[1]
  inhibition: 99%
[2]
  inhibition: < 50%
[3]
  inhibition: < 50%
Homo sapiens [4]
  inhibition: < 50%
Homo sapiens [5]
  inhibition: < 50%
[6]
  inhibition: < 50%
[7]
  inhibition: < 50%
[8]
  inhibition: 68%
[9]
  inhibition: < 50%
[10]
  inhibition: < 50%

## CS(=O)(=O)CCCOc1cccc2c1ccn2-c1ccnc(N[C@H]2CC[C@H](C(=O)N3CCC(O)CC3)CC2)n1
[1]
  inhibition: > 85%

## O[C@H]1CC[C@H](Nc2nccc(-n3ncc4ccccc43)n2)CC1
[1]
  inhibition: 97%
[2]
  inhibition: < 50%
[3]
  inhibition: < 50%
Homo sapiens [4]
  inhibition: < 50%
Homo sapiens [5]
  inhibition: < 50%
[6]
  inhibition: < 50%
[7]
  inhibition: < 50%
[8]
  inhibition: < 50%
[9]
  inhibition: < 50%
[10]
  inhibition: < 50%

## O[C@H]1CC[C@H](Nc2nccc(-c3n[nH]c4ccccc34)n2)CC1
[2]
  inhibition: 75%
Homo sapiens [4]
  inhibition: < 50%
Homo sapiens [5]
  inhibition: < 50%
[6]
  inhibition: < 50%
[7]
  inhibition: < 50%
[8]
  inhibition: < 50%
[9]
  inhibition: < 50%
[10]
  inhibition: < 50%

## O[C@H]1CC[C@H](Nc2nccc(-n3ccc4ccccc43)n2)CC1
[1]
  inhibition: 91%
[2]
  inhibition: < 50%
[3]
  inhibition: < 50%
Homo sapiens [4]
  inhibition: < 50%
Homo sapiens [5]
  inhibition: < 50%
[6]
  inhibition: < 50%
[7]
  inhibition: < 50%
[8]
  inhibition: < 50%
[9]
  inhibition: < 50%
[10]
  inhibition: < 50%
